Measured values published in ChEMBL document CHEMBL4251702, “Potential Antimicrobial Isopropanol-Conjugated Carbazole Azoles as Dual Targeting Inhibitors of Enterococcus faecalis” (ACS Med Chem Lett, 2018).
In brackets after ≈: the same amount, converted by molar mass. Activity calls are given as the source filed them. The calls are words filed in the database; no cut-off is given here.

Experiments:
[1] = test system: Candida parapsilosis; test: Antifungal activity against Candida parapsilosis ATCC 22019 after 24 hrs by two-fold serial dilution method; assay type: functional
[2] = test system: Staphylococcus aureus; test: Antimicrobial activity against Staphylococcus aureus ATCC 25923 after 24 hrs by two-fold serial dilution method; assay type: functional, organism-based
[3] = test system: Enterococcus faecalis; test: Induction of membrane disruption in Enterococcus faecalis at 12 times MIC measured every 10 mins for 60 mins by propidium iodide staining based fluorescence assay; assay type: functional, organism-based
In short: (§1)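 Membrane permeabilization was tracked by propidium iodide, which enters compromised cells and fluoresces on binding DNA. Fluorescence of bacteria with compound plus PI was recorded over 60 min, against two control groups. Strains were E. faecalis and E. coli ATCC 25922.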

[4] = test system: DNA; test: Binding affinity to Enterococcus faecalis DNA assessed as DNA intercalation by neutral red dye based spectrofluorimetric method; assay type: nucleic-acid assay
In short: (§2)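 Genomic DNA was isolated from drug-resistant E. faecalis strains and examined in vitro with the compound by UV–vis absorption and by neutral red fluorescence spectroscopy.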

[5] = test system: Acinetobacter baumannii; test: Antimicrobial activity against Acinetobacter baumannii after 24 hrs by two-fold serial dilution method; assay type: functional, organism-based
[6] = test system: Staphylococcus aureus; test: Antimicrobial activity against methicillin-resistant Staphylococcus aureus after 24 hrs by two-fold serial dilution method; assay type: functional, organism-based
[7] = test system: Enterococcus faecalis; test: Antimicrobial activity against Enterococcus faecalis after 24 hrs by two-fold serial dilution method; assay type: functional
[8] = test system: Enterococcus faecalis; test: Antimicrobial activity against Enterococcus faecalis after 11 passages measured at 24 hrs interval for 16 days by two-fold serial dilution method; assay type: functional
[9] = test system: Enterococcus faecalis; test: Bactericidal activity against Enterococcus faecalis assessed as log reduction in bacterial colonies at 4 times MIC measured within 1 hr by time-kill assay; assay type: functional
In short: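 Viable counts of E. faecalis were expressed as log CFU/mL and followed over the first hour of exposure at 4 × MIC. A positive-control drug was run alongside.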

[10] = test system: Klebsiella pneumoniae; test: Antimicrobial activity against Klebsiella pneumoniae after 24 hrs by two-fold serial dilution method; assay type: functional, organism-based
[11] = test system: Escherichia coli; test: Induction of membrane disruption in Escherichia coli ATCC 25922 at 12 times MIC measured every 10 mins for 60 mins by propidium iodide staining based fluorescence assay; assay type: functional, organism-based; in short: as §1
[12] = test system: DNA; test: Binding affinity to Enterococcus faecalis DNA assessed as DNA intercalation by UV-vis absorption spectrophotometric method; assay type: nucleic-acid assay; in short: as §2
[13] = test system: Escherichia coli; test: Antimicrobial activity against Escherichia coli ATCC 25922 after 24 hrs by two-fold serial dilution method; assay type: functional, organism-based
[14] = test system: Staphylococcus aureus; test: Antimicrobial activity against Staphylococcus aureus after 24 hrs by two-fold serial dilution method; assay type: functional, organism-based
[15] = test system: Pseudomonas aeruginosa; test: Antimicrobial activity against Pseudomonas aeruginosa ATCC 27853 after 24 hrs by two-fold serial dilution method; assay type: functional
[16] = test system: Aspergillus fumigatus; test: Antifungal activity against Aspergillus fumigatus after 24 hrs by two-fold serial dilution method; assay type: functional
[17] = test system: Staphylococcus aureus; test: Antimicrobial activity against Staphylococcus aureus ATCC 29213 after 24 hrs by two-fold serial dilution method; assay type: functional, organism-based
[18] = test system: Pseudomonas aeruginosa; test: Antimicrobial activity against Pseudomonas aeruginosa after 24 hrs by two-fold serial dilution method; assay type: functional, organism-based
[19] = Cytotoxicity against mouse RAW264.7 cells assessed as cell viability at 128 ug/ml after 24 hrs by MTT assay relative to control; assay type: cell-based; conditions: read-out: Activity
In short: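 Normal mouse macrophage RAW264.7 cells were exposed to the compound up to 128 μg/mL for 24 h, and viability was read by MTT. Each bar is the mean of three parallels, with error bars of one standard deviation.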

[20] = test system: Escherichia coli; test: Antimicrobial activity against Escherichia coli after 24 hrs by two-fold serial dilution method; assay type: functional, organism-based
[21] = test system: Enterococcus faecalis; test: Antimicrobial activity against Enterococcus faecalis assessed as ratio of MIC after and before […] measured at 24 hrs interval for 16 days by two-fold serial dilution method; assay type: functional
[22] = Solubility of the compound in water; assay type: physicochemical; conditions: buffer
[23] = test system: Escherichia coli; test: Antimicrobial activity against Escherichia coli ATCC 25922 after 24 hrs under pH 4 to 11 by two-fold serial dilution method; assay type: functional, organism-based
[24] = test system: Staphylococcus aureus; test: Antimicrobial activity against Staphylococcus aureus after 24 hrs under pH 4 to 11 by two-fold serial dilution method; assay type: functional, organism-based
[25] = test system: Enterococcus faecalis; test: Antimicrobial activity against Enterococcus faecalis after 24 hrs under pH 4 to 11 by two-fold serial dilution method; assay type: functional, organism-based
[26] = test system: Escherichia coli; test: Antimicrobial activity against Escherichia coli after 24 hrs under pH 4 to 11 by two-fold serial dilution method; assay type: functional, organism-based
[27] = test system: Klebsiella pneumoniae; test: Antimicrobial activity against Klebsiella pneumoniae after 24 hrs under pH 4 to 11 by two-fold serial dilution method; assay type: functional, organism-based
[28] = test system: Pseudomonas aeruginosa; test: Antimicrobial activity against Pseudomonas aeruginosa ATCC 27853 after 24 hrs under pH 4 to 11 by two-fold serial dilution method; assay type: functional, organism-based
[29] = test system: Staphylococcus aureus; test: Antimicrobial activity against Staphylococcus aureus ATCC 29213 after 24 hrs under pH 4 to 11 by two-fold serial dilution method; assay type: functional, organism-based
[30] = test system: Acinetobacter baumannii; test: Antimicrobial activity against Acinetobacter baumannii after 24 hrs under pH 4 to 11 by two-fold serial dilution method; assay type: functional, organism-based
[31] = test system: Staphylococcus aureus; test: Antimicrobial activity against Staphylococcus aureus ATCC 25923 after 24 hrs under pH 4 to 11 by two-fold serial dilution method; assay type: functional, organism-based
[32] = test system: Pseudomonas aeruginosa; test: Antimicrobial activity against Pseudomonas aeruginosa after 24 hrs under pH 4 to 11 by two-fold serial dilution method; assay type: functional, organism-based
[33] = test system: Staphylococcus aureus; test: Antimicrobial activity against methicillin-resistant Staphylococcus aureus after 24 hrs under pH 4 to 11 by two-fold serial dilution method; assay type: functional, organism-based

SMILES | Activity [2] | Activity [5] | Activity [6] | Activity [10] | Activity [13] | Activity [14] | Activity [15] | Activity [17] | Activity [18] | Activity [20] | Activity [7] | further results
OC(Cn1cncn1)Cn1c2ccc(Cl)cc2c2cc(Cl)ccc21 (centres undefined) | Active | Active | Active | Active | Active | Active | Active | Active | Active | Active | – | MIC ([1]; Lodderomyces parapsilosis, ATCC 22019, 24 h): 4 mg/L (≈ 11.1 µM); Activity [3]: Active; Activity [4]: Active; MIC [7]: 2 mg/L (≈ 5.54 µM); MIC [8]: 2 to 8 mg/L (≈ 5.54 to 22.1 µM); Activity [9]: >3 log10CFU/ml; Activity [11]: Active; Activity [12]: Active; MIC [16]: 32 mg/L (≈ 88.6 µM); viability at 24 h, 128 ug/ml [19]: > 80%
OC(Cn1cncn1)(Cn1cncn1)c1ccc(F)cc1F | – | – | – | – | – | – | – | – | – | – | – | Activity [1]: Active; Activity [16]: Active
CC(C)(C)c1ccc2c(c1)c1cc(C(C)(C)C)ccc1n2CC(O)Cn1cncn1 (centres undefined) | Active | Active | Active | Active | Active | Active | Active | Active | Active | Active | Active | –
CCn1cc(C(=O)O)c(=O)c2cc(F)c(N3CCNCC3)cc21 [NORFLOXACIN] | – | – | – | – | Active | – | – | Active | – | – | Active | Ratio [21]: 16
OC(Cn1ccnc1-c1ccccc1)Cn1c2ccccc2c2ccccc21 (centres undefined) | inactive | inactive | inactive | inactive | inactive | inactive | inactive | inactive | inactive | inactive | inactive | –
O=[N+]([O-])c1cn(CC(O)Cn2c3ccccc3c3ccccc32)cn1 (centres undefined) | Active | Active | Active | Active | Active | Active | Active | Active | Active | Active | Active | –
Cc1nccn1CC(O)Cn1c2ccccc2c2ccccc21 (centres undefined) | Active | Active | Active | Active | Active | Active | Active | Active | Active | Active | Active | –
OC(Cn1cncn1)Cn1c2ccccc2c2ccccc21 (centres undefined) | Active | Active | Active | Active | Active | Active | Active | Active | Active | Active | Active | –
OC(Cn1cncn1)Cn1c2ccccc2c2cc(I)ccc21 (centres undefined) | Active | Active | Active | Active | Active | Active | Active | Active | Active | Active | Active | –
OC(Cn1cncn1)Cn1c2ccccc2c2ccc(Br)cc21 (centres undefined) | Active | Active | Active | Active | Active | Active | Active | Active | Active | Active | Active | –
Cc1ncc([N+](=O)[O-])n1CC(O)Cn1c2ccc(Br)cc2c2cc(Br)ccc21 (centres undefined) | – | – | – | – | – | – | – | – | – | – | – | MIC ([15]; ATCC 27853, 24 h): 32 mg/L (≈ 63 µM)
OC(Cn1cncn1)Cn1c2ccccc2c2cc(Br)ccc21 (centres undefined) | Active | Active | Active | Active | Active | Active | Active | Active | Active | Active | Active | –
Cc1ncc([N+](=O)[O-])n1CC(O)Cn1c2ccccc2c2ccccc21 (centres undefined) | Active | Active | Active | Active | Active | Active | Active | Active | Active | Active | Active | solubility [22]: Soluble; Activity [23]: Active; Activity [24]: Active; Activity [25]: Active; Activity [26]: Active; Activity [27]: Active; Activity [28]: Active; Activity [29]: Active; Activity [30]: Active; Activity [31]: Active; Activity [32]: Active; Activity [33]: Active
OC(Cn1cncn1)Cn1c2ccc(Br)cc2c2cc(Br)ccc21 (centres undefined) | Active | Active | Active | Active | Active | Active | Active | Active | Active | Active | Active | –
